Results taken from paper PMC11315854 (Drugs in R&D, 2024).
Read-outs that look alike come from different tables or passages of the source.

Legend:
[1] = Mouse pharmacokinetic model; type: in vivo, mice
Summary of the method: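 Mean plasma concentration–time data from nude mice given single oral 1, 5 or 10 mg/kg (n = 27 per dose), taken from earlier work. Sampling pre-dose and at 0.083–24 h. Linear one-compartment model with first-order oral absorption fitted simultaneously across doses to estimate ka, CL/F and V/F, with RSE%.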

[2] = Patient population pharmacokinetic model; type: in vivo, human
Summary of the method: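 Phase 1 3+3 dose-escalation patients. Single oral dose on day 1, 1-week washout, then QD, 3-weeks-on/1-week-off, or QW. Plasma sampled intensively in cycle 1 and pre-dose in later cycles. Assayed by LC–MS/MS (LLOQ 0.5 ng/mL). Two-compartment nonlinear mixed-effects model with first-order absorption, exponential IIV and proportional residual error, fitted in NONMEM.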

pAkt (serine 473) = type: in vivo, mice
pAkt [3] = type: in vivo, human; conditions: patients
Summary of the method: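 Blood drawn pre-dose and 1, 3, 8 and 24 h post-dose on day 1 from phase 1 patients (n = 37). pAkt in platelet-rich plasma measured by MSD assay and expressed as % of baseline. Concentrations predicted from individual population-PK parameters. Indirect response model (inhibition of pAkt formation) fitted, with Imax and γ1 fixed at 1, proportional error and IIV on IC50.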

[4] = system: 786-O human renal cell adenocarcinoma (RCC) xenografts; assay: Integrated PK–PD–efficacy model, tumor volume in 786-O xenograft mice; type: in vivo; conditions: 786-O xenografts
Summary of the method: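 Female beige nude XID mice bearing subcutaneous 786-O tumour fragments. Grouped at 100–300 mm3 (mean 181 mm3). Dosed PO QD for 17 days in MCT (0.5% methylcellulose, 0.2% Tween 80), vehicle or 0.008–11 mg/kg, n = 6. Caliper volumes taken pre-dose and at 72–408 h. Inhibition predicted from mouse PK and PK–PD models. All groups fitted simultaneously to growth/shrinkage model with sigmoid Ks.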

advanced solid tumors = type: in vivo, human
Summary of the method: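 Phase 1 dose-escalation patients with advanced solid tumours or NHL, oral 2–200 mg (QD, 3-weeks-on/1-week-off, or QW). Lesions imaged by CT or MRI at baseline, after cycles 1 and 2, then every two cycles. Tumour size linked to predicted %pAkt inhibition via growth/shrinkage model with sigmoid Ks. Individual PK and dosing records used, with individual or typical IC50. All doses fitted simultaneously.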

Unbound fraction in mice = type: in vitro ADME; conditions: mouse, plasma
[5] = Unbound fraction in humans; type: in vitro ADME; conditions: human, plasma
pAkt [6] = conditions: patients, doses ≥ 16 mg; cited from earlier work
786-O cell line = conditions: in vitro, cancer cell lines; cited from earlier work
Gli mRNA = conditions: preclinical models of the hedgehog pathway; cited from earlier work
[7] = nude mice, single PO 1, 5 and 10 mg/kg, one-compartment model

**Q.** Which results are given for `Cc1c(CN2CCN(C(=O)[C@H](C)O)CC2)sc2c(N3CCOCC3)nc(-c3cnc(N)nc3)nc12` [apitolisib]?
**A.** linearity of pharmacokinetics over the range of doses tested ([1]; mice, PO 1, 5 and 10 mg/kg): linear; absorption rate constant (ka), estimate (RSE%) [1, 7]: 1.1 (36.4%) h^−1; apparent volume of distribution after oral dosing (V/F), estimate (RSE%) [1, 7]: 1.13 (17.3%) L/kg; k el ([1]; nude, mouse, plasma, oral): 8.33e-05 s⁻¹; k el ([2]; human, plasma, oral): 2.78e-05 s⁻¹; CL/F ([2]; human, plasma, po): 5.07 mL/min/kg; body-weight-normalized apparent volume of the central compartment (V1/F) ([2]; patients, assuming reference body weight of 70 kg): 3.01 L/kg; absorption lagged time estimate (RSE%) ([2]; patients, n = 146, oral dosing): 0.465 (0.43%) h; absorption rate constant (ka), population typical value (RSE%) ([2]; patients, n = 146, oral dosing): 3.35 (16.8%) h^−1; apparent intercompartmental clearance (CLd/F), population typical value (RSE%) ([2]; patients, n = 146, oral dosing): 5.93 (8.53%) L/h; apparent oral clearance (CL/F), population typical value (RSE%) ([2]; patients, n = 146, oral dosing, two-compartment model): 21.3 (4.28%) L/h; pAkt reduction in tumor (pAkt (serine 473); 786-O tumor-bearing mice, single oral 0.3 mg/kg): very weak; duration of sustained pAkt suppression in tumor (pAkt (serine 473); 786-O tumor-bearing mice, single oral 3 mg/kg): 6 h; duration of sustained pAkt suppression in tumor (pAkt (serine 473); 786-O tumor-bearing mice, single oral 10 mg/kg): 12 h; effect on pAkt in tumors across doses (pAkt (serine 473); 786-O tumor-bearing mice, single oral 0.3, 3 and 10 mg/kg): dose-dependent decrease; kin (rate of biomarker production) (pAkt (serine 473); 786-O xenograft mice, tumor tissue pAkt): 88,698 %/h; Imax (maximum inhibition of %pAkt) (pAkt (serine 473); 786-O xenograft mice, fixed in model): 1 (fix); kout (first-order rate constant describing biomarker loss) (pAkt (serine 473); 786-O xenograft mice, kout = kin/%pAkt(0), baseline 100%): 886.98 h⁻¹; kin (rate of biomarker production) (pAkt [3]; platelet-rich plasma pAkt): 88,699 %/h; effect on pAkt in plasma with increasing doses (pAkt [3]; platelet-rich plasma, 2–70 mg): dose-dependent decrease; peak suppression of the platelet pAkt (pAkt [3]; platelet-rich plasma, doses ≥ 12 mg): 90%; Imax (maximum inhibition of %pAkt) (pAkt [3]; fixed in model): 1 (fix); kout (first-order rate constant describing biomarker loss) (pAkt [3]; kout = kin/%pAkt(0), baseline 100%): 886.99 h⁻¹; Kmax (maximum value of tumor shrinkage rate constant Ks) [4]: 0.0194 h⁻¹; Kg (net tumor growth rate constant) ([4]; QD PO 17 days, 0.008–11 mg/kg): 0.0057 h⁻¹; KI50 (I where Ks is 50% of Kmax) ([4]; pAkt in tumor tissue): 67.2 %pAKT inhibition; constant pAkt inhibition necessary to achieve tumor stasis (Ks = Kg) ([4]; tumor tissue pAkt): 61%; Kmax (maximum value of tumor shrinkage rate constant Ks) (advanced solid tumors; patients with advanced solid tumors): 0.0142 1/week; Kg (net tumor growth rate constant) (advanced solid tumors; patients with advanced solid tumors, 2–200 mg): 0.0097 1/week; KI50 (I where Ks is 50% of Kmax) (advanced solid tumors; patients, pAkt in surrogate plasma): 58.0 %pAKT inhibition; constant pAkt inhibition necessary to achieve tumor stasis (Ks = Kg) (advanced solid tumors; patients, platelet-rich plasma pAkt): 65%; fraction unbound (Unbound fraction in mice): 0.294; fraction unbound [5]: 0.388; reduction in platelet-rich plasma PD markers, including pAkt (pAkt [6]): ≥ 90%; responsiveness of 786-O cell line compared with other tumor types such as MCF-7 (786-O cell line): less responsive

**Q.** Which “minimum Gli mRNA inhibition needed for tumor growth inhibition” value (Gli mRNA) does the source give for `CS(=O)(=O)c1ccc(C(=O)Nc2ccc(Cl)c(-c3ccccn3)c2)c(Cl)c1` [vismodegib] here?
**A.** ~50%
